pEC50, pIC50, pKi: −log10 of the molar value.
Experiments:
[1] = molecular target: T1, Serine/threonine-protein kinase mTOR (Homo sapiens, UniProt P42345); test: Inhibition of mTOR (unknown origin)
[2] = molecular target: T2, Phosphatidylinositol 4,5-bisphosphate 3-kinase catalytic subunit delta isoform (Homo sapiens, UniProt O00329); test: Displacement of TAMRA-PIP3 from PI3Kdelta GRP-1 pleckstrin homology domain (unknown origin) assessed as formation of 3,4,5-inositoltriphosphate after 30 mins by fluorescence polarization assay
T2 sequence (O00329 whole entry): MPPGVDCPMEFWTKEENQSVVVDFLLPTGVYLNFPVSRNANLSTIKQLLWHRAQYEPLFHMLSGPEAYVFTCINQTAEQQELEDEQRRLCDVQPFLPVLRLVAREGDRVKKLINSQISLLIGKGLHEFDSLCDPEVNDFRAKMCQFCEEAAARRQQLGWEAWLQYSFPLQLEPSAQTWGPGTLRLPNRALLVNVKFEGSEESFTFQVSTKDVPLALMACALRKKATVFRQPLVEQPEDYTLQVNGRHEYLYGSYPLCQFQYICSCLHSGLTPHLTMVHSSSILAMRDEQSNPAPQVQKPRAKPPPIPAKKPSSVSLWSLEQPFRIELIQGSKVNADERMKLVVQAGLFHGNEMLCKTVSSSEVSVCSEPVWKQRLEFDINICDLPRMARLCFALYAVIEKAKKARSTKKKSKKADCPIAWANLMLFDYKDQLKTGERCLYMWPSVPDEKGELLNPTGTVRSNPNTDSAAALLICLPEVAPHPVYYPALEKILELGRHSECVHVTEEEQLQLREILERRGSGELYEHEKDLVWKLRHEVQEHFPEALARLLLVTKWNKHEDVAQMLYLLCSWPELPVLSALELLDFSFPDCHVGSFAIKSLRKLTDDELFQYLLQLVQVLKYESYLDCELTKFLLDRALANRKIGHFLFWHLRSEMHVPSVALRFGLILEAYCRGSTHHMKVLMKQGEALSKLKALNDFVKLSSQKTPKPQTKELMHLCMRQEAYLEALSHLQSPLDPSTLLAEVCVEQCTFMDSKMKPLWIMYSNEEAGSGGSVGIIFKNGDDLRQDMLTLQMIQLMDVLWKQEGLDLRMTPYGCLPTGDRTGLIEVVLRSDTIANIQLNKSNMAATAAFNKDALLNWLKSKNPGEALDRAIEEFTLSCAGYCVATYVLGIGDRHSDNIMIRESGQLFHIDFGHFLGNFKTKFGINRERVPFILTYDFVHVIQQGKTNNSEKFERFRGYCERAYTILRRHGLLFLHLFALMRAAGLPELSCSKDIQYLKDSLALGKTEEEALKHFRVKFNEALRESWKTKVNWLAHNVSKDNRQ

[3] = molecular target: Phosphatidylinositol 4,5-bisphosphate 3-kinase catalytic subunit alpha isoform (Homo sapiens, UniProt P42336); test: Displacement of TAMRA-PIP3 from PI3Kalpha GRP-1 pleckstrin homology domain (unknown origin) assessed as formation of 3,4,5-inositoltriphosphate after 30 mins by fluorescence polarization assay
[4] = test system: PC-3; test: Antiproliferative activity against PTEN deficient human PC3 cells assessed as cell viability after 3 days by CellTiter-Glo assay; type: functional, cell-based; conditions: PC-3, 72 h
Procedure, shortened: (§1)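 Three-day cell viability assay in PTEN-null NCI-PC3 prostate carcinoma cells and in MCF7 neo/HER2 cells, read as antiproliferative activity.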

[5] = test system: MCF7; test: Antiproliferative activity against human MCF7 cells expressing neo/Her2 assessed as cell viability after 3 days by CellTiter-Glo assay; type: functional, cell-based; conditions: MCF7, 72 h; procedure, shortened: as §1
[6] = molecular target: T1, Serine/threonine-protein kinase mTOR; test: Inhibition of mTOR in PTEN deficient human PC3 cells assessed as inhibition of p70S6K phosphorylation; type: cell-based, PC-3
[7] = molecular target: T1, Serine/threonine-protein kinase mTOR; test: Inhibition of mTOR in PTEN deficient human PC3 cells assessed as inhibition of Akt phosphorylation at Ser473; type: cell-based, PC-3
[8] = molecular target: T1, Serine/threonine-protein kinase mTOR; test: Inhibition of human recombinant mTOR (1360-2549) expressed in insect cells assessed as phosphorylation of recombinant (GFP)-4-EBP1 after 30 mins by LanthaScreen FRET assay
[9] = organism: Homo sapiens; test: Selectivity ratio of IC50 for PI3Kalpha (unknown origin) to Ki for human recombinant mTOR (1360-2549)
Procedure, shortened: (§2)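 Ratio of two biochemical values. The PI3K IC50 (PI3Kα or PI3Kδ) comes from a fluorescence polarization kinase assay. The mTOR Ki comes from a LanthaScreen FRET assay on the recombinant mTOR kinase domain. Each value is from at least two separate determinations, with typical variation under 30%.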

[10] = organism: Homo sapiens; test: Selectivity ratio of IC50 for PI3Kdelta (unknown origin) to Ki for human recombinant mTOR (1360-2549); procedure, shortened: as §2
[11] = Efflux ratio of apparent permeability in MDCK cells; type: ADME, cell-based, Canis lupus familiaris; conditions: dog
[12] = Apparent permeability across basolateral to apical side in MDCK cells; type: ADME, cell-based, Canis lupus familiaris; conditions: dog
[13] = Oral bioavailability in mouse at 25 mg/kg; type: ADME, organism-based; conditions: in vivo
Procedure, shortened: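 Mice were given a 25 mg/kg oral dose as a suspension in MCT. Bioavailability was reported as %F.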

[14] = Volume of distribution at steady state in iv dosed mouse; type: ADME, organism-based; conditions: in vivo, read-out: Vdss
[15] = Plasma clearance in iv dosed mouse; type: ADME, organism-based

Chain of Phosphatidylinositol 4,5-bisphosphate 3-kinase catalytic subunit alpha isoform (P42336 whole entry, the tested form may be a part, canonical isoform): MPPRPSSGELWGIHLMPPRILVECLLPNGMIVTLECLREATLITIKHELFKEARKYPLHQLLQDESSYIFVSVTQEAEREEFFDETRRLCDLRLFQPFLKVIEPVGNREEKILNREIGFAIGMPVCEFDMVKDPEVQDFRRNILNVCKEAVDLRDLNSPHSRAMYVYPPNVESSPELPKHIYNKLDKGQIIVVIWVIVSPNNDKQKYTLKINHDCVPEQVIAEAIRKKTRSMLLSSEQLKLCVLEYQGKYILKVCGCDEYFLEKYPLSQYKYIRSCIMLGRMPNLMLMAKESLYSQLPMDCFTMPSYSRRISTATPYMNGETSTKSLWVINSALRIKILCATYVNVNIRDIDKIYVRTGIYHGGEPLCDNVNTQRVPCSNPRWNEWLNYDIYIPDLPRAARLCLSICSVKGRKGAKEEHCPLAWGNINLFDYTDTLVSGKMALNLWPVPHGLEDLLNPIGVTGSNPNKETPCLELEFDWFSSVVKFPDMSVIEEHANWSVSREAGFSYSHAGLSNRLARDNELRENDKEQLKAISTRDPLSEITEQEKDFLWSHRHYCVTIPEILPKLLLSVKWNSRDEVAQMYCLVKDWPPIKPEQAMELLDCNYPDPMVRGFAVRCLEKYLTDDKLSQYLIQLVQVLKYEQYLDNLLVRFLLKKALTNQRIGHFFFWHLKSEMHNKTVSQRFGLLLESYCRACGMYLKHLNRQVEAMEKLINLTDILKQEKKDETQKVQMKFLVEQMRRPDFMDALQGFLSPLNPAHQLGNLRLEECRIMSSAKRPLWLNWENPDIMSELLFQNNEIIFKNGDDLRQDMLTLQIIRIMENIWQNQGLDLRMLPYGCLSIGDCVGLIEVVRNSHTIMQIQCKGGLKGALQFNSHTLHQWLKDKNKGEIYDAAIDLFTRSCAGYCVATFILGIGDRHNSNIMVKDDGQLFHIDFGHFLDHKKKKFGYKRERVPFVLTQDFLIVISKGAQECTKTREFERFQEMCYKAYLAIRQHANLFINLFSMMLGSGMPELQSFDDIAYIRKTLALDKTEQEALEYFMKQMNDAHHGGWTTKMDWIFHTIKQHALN

SMILES	pKi [2]	pKi [3]	pEC50 [4]	pEC50 [5]	pIC50 [6]	pIC50 [7]	pKi [8]	other results
CC(C)(O)c1nc2c(N3CCOCC3)nc(-c3cnc(N)nc3)nc2n1CCO	8.40	8.70						pKi [1]: 7.14
CCNC(=O)Nc1ccc(-c2nc(N3CCOC[C@@H]3C)c3c(ccn3C)n2)cc1	< 5.00	< 5.00	5.72	5.05	6.96	7.11	7.72	
CCNC(=O)Nc1ccc(-c2nc(N3CCOC[C@@H]3CC)c3c(n2)c(C)nn3C)cc1	< 5.00	5.24	7.07	6.80	8.10	8.40		
CCNC(=O)Nc1ccc(-c2nc(N3CCOC[C@@H]3CC)c3c(ccn3C)n2)cc1	< 5.00	< 5.00	6.55	6.38	7.40	7.96	8.22	
CCNC(=O)Nc1ccc(-c2nc(N3CCOC[C@@H]3C)c3c(n2)nc(C(C)(C)O)n3C)cc1	5.14	5.15						
CCNC(=O)Nc1ccc(-c2nc(N3CCOCC3)c3c(ncn3C)n2)cc1							6.82	
CCNC(=O)Nc1ccc(-c2nc(N3CCOC[C@@H]3C)c3nc(C(C)(C)O)n(C)c3n2)cc1	6.31	6.41					8.15	
CCNC(=O)Nc1ccc(-c2nc(N3CCOC[C@@H]3C)c3c(ncn3C)n2)cc1	< 5.00	< 5.00	6.54	5.89				
CCNC(=O)Nc1ccc(-c2nc(N3CCOC[C@@H]3C)c3ncn(C)c3n2)cc1	6.05	6.43					7.92	
CCNC(=O)Nc1ccc(-c2nc(N3CCOC[C@H]3C)c3c(ncn3C)n2)cc1								pIC50 [2]: 5.40; pIC50 [3]: 5.24
CCNC(=O)Nc1ccc(-c2nc(N3CCOC[C@@H]3C)c3c(ncn3CC)n2)cc1	< 5.00	< 5.00						
CCNC(=O)Nc1ccc(-c2nc(N3CCOC[C@@H]3CC)c3c(cnn3C)n2)cc1	< 5.00	5.47	6.89	6.59	7.82	8.10	9.00	

Second part, led by results:

pKi [2]	pKi [3]	pEC50 [4]	pEC50 [5]	pIC50 [6]	pIC50 [7]	pKi [8]	SMILES	other results
				5.05	5.14		CCNC(=O)Nc1ccc(-c2nc(N3CCCOCC3)c3c(ncn3C)n2)cc1	Ratio [9]: 53; Ratio [10]: 61; pIC50 [2]: 5.14; pIC50 [3]: 5.19
5.29	5.29	5.54	5.77	6.57	6.47	7.55	CCNC(=O)Nc1ccc(-c2nc(N3C[C@@H]4C[C@H]3CO4)c3c(cnn3C)n2)cc1	
6.80	6.72					8.02	CCNC(=O)Nc1ccc(-c2nc(N3CCOC[C@@H]3C)c3nc(C(C)(C)O)n(CCO)c3n2)cc1	pKi [1]: 8.05
< 5.00	< 5.00	6.38	6.12	7.33	8.10	8.10	CCNC(=O)Nc1ccc(-c2nc(N3CCOC[C@@H]3C)c3c(cnn3C)n2)cc1	efflux ratio [11]: 0.55; Papp B→A [12]: 8.6 ×10⁻⁶ cm/s; bioavailability [13]: 4.4%; Vd [14]: 0.36 L/kg; clearance [15]: 13 mL/min/kg
6.20	6.42					8.10	CCNC(=O)Nc1ccc(-c2nc(N3CCOC[C@@H]3C)c3ncn(CC)c3n2)cc1	
		6.13	6.29	6.82	7.16		CCNC(=O)Nc1ccc(-c2nc(N3CCOC[C@@H]3CC)c3c(ncn3C)n2)cc1	Ratio [9]: > 2600; Ratio [10]: > 2600; pIC50 [2]: < 5.00; pIC50 [3]: < 5.00

Source: ChEMBL document CHEMBL2417437, “A hit to lead discovery of novel N-methylated imidazolo-, pyrrolo-, and pyrazolo-pyrimidines as potent and selective mTOR inhibitors” (Bioorg Med Chem Lett, 2013)
